The source made the active and inactive calls. The rule behind the calls is not given here.
Key:
[1] = Clearance in C57BL/6 mouse at 2 mg/kg, iv or 5 mg/kg, po administered as single dose measured up to 24 hrs by LC-MS/MS analysis; type: ADME, organism-based; details: in vivo
[2] = Half life in human hepatocytes at 3 uM by LC-MS/MS analysis; type: ADME, cell-based, Hepatocyte
[3] = test system: Human immunodeficiency virus 1; test: (§1) Ratio of IC50 for NNRTI-resistant HIV1 12231 Nucleocapsid protein (11 to 55 residues) using Alexa488-5'-cTAR-3'-Dabcyl oligonucleotide as substrate to IC50 for HIV1 Nucleocapsid protein (11 to 55 residues) assessed as reduction in NC-induced cTAR DNA destabilization by measuring intrinsic fluorescence using Alexa488-5'-cTAR-3'-Dabcyl oligonucleotide as substrate at 20 degree C incubated for 15 mins by fluorescence assay
[4] = Oral bioavailability in C57BL/6 mouse at 5 mg/kg administered as single dose measured up to 24 hrs by LC-MS/MS analysis; type: ADME, organism-based; details: in vivo
Outline: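 C57BL/6 mice were dosed 5 mg/kg orally, with a 2 mg/kg iv reference arm. Plasma was sampled at eight time points up to 24 h.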

[5] = test system: Human immunodeficiency virus 1; test: Antiviral activity against NNRTI-resistant HIV1 12231; type: functional, organism-based; details: Human immunodeficiency virus 1, 12231
[6] = Volume of distribution at steady state in C57BL/6 mouse at 2 mg/kg, iv or 5 mg/kg, po administered as single dose measured up to 24 hrs by LC-MS/MS analysis; type: ADME, organism-based; details: in vivo, read-out: Vdss
[7] = test system: Human immunodeficiency virus 1; test: as §1, with “PI-resistant” for “NNRTI-resistant”, “11808” for “12231”
[8] = target: Voltage-gated inwardly rectifying potassium channel KCNH2 (Homo sapiens, UniProt Q12809); test: Displacement of Tracer Red from human ERG measured after 4 hrs by fluorescence polarization assay
Sequence of Voltage-gated inwardly rectifying potassium channel KCNH2 (Q12809 whole entry): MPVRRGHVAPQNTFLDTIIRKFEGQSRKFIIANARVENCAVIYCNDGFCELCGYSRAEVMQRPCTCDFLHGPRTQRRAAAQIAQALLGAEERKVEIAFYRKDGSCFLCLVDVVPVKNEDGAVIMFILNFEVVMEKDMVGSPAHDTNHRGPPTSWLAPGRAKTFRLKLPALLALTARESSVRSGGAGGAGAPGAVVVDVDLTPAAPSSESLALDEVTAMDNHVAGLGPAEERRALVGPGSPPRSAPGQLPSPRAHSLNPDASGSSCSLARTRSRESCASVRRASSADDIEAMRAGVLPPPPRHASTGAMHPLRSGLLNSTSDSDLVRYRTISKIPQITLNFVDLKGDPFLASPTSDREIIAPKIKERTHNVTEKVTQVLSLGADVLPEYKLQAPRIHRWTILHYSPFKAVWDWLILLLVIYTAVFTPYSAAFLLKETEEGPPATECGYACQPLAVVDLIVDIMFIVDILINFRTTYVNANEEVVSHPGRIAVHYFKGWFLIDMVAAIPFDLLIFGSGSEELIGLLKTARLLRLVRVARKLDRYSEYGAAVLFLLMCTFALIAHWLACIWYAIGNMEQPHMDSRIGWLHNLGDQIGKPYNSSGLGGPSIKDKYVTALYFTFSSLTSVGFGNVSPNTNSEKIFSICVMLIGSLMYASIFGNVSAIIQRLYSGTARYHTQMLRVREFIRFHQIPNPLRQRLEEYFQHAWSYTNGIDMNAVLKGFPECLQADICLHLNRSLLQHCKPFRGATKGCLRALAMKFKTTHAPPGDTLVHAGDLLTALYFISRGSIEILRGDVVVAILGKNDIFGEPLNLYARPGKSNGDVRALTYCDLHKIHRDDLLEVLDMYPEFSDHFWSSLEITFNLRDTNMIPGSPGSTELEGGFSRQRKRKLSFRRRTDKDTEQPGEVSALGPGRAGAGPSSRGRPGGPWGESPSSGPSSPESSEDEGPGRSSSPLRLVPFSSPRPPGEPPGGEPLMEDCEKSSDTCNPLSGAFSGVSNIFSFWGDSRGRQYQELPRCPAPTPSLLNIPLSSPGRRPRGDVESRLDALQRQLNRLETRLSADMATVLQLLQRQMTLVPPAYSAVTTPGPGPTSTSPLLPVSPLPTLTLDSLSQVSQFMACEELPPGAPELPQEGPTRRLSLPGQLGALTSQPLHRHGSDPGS

[9] = test system: Human immunodeficiency virus 1; test: as §1, with “INI-resistant” for “NNRTI-resistant”, “11845” for “12231”
[10] = (§2) Selectivity index, ratio of CC50 for human HeLa cells assessed as reduction in cell viability to EC50 for wild-type HIV1 NL4-3 infected in human TZM-bl cells infected with supernatants from virus-infected human MT2 cells treated with compound for 48 to 72 hrs assessed as reduction in viral replication after 2 days by bright Glo-luciferase reporter gene assay based BiCycle assay; type: toxicity; details: read-out: Ratio CC50/EC50
Outline: (§3)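 Selectivity index is CC50 from the respective cytotoxicity assay (HeLa or PBMC) divided by EC50 from the two-round MT-2/TZM-bl NL4-3 assay.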

[11] = Inhibition of HIV1 Nucleocapsid protein (11 to 55 residues) assessed as reduction in NC-induced cTAR DNA destabilization by measuring intrinsic fluorescence using Alexa488-5'-cTAR-3'-Dabcyl oligonucleotide as substrate at 20 degree C incubated for 15 mins by fluorescence assay; parameters: species or system Human immunodeficiency virus 1; details: read-out: IC50
Outline: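 Fluorescence NC-inhibition assay following destabilisation of cTAR DNA, the complement of the HIV-1 transactivation response element, dual-labelled with Alexa488 dye and Dabcyl quencher. NC protein at 1 μM, so the lowest measurable IC50 is 0.5 μM.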

Cytochrome P450 2D6 = Cytochrome P450 2D6 (Homo sapiens, UniProt P10635); test: Inhibition of human microsomal CYP2D6 expressed in baculovirus infected insect cells using luciferin-ME as substrate preincubated with enzyme/substrate mixture for 30 mins followed by further incubation with NADPH for 30 mins by CYP450 luciferase Glo assay; type: ADME
Sequence of Cytochrome P450 2D6 (P10635 whole entry): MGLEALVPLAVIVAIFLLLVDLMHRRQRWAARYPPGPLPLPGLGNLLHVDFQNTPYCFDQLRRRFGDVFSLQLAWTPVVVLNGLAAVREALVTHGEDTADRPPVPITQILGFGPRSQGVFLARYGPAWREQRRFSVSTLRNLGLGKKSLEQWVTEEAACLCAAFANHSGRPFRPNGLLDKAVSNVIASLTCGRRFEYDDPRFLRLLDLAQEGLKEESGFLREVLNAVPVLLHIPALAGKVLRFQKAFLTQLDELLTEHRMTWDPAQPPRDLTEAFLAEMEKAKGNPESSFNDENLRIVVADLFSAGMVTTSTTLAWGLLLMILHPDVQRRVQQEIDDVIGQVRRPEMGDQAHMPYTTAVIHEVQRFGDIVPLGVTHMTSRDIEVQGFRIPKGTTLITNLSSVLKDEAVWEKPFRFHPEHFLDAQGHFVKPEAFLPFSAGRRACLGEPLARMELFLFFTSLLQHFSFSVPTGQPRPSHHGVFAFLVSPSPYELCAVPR

[12] = Half life in mouse hepatocytes at 3 uM by LC-MS/MS analysis; type: ADME, cell-based, Hepatocyte
[13] = test system: Human immunodeficiency virus 1; test: Antiviral activity against NRTI-resistant HIV1 7401; type: functional, organism-based; details: Human immunodeficiency virus 1, 7401
[14] = Selectivity index, ratio of CC50 for human PBMC cells stimulated with phytohemagglutinin and interleukin-2 assessed as reduction in cell viability measured after 7 days by MTS assay to EC50 for wild-type HIV1 NL4-3 infected in human TZM-bl cells infected with supernatants from virus-infected human MT2 cells treated with compound for 48 to 72 hrs assessed as reduction in viral replication after 2 days by bright Glo-luciferase reporter gene assay based BiCycle assay; type: toxicity; details: read-out: Ratio CC50/EC50; outline: as §3
Cytochrome P450 3A4 = Cytochrome P450 3A4 (Homo sapiens, UniProt P08684); test: Inhibition of human microsomal CYP3A4 expressed in baculovirus infected insect cells using luciferin-IPA as substrate preincubated with enzyme/substrate mixture for 30 mins followed by further incubation with NADPH for 30 mins by CYP450 luciferase Glo assay; type: ADME
Sequence of Cytochrome P450 3A4 (P08684 whole entry): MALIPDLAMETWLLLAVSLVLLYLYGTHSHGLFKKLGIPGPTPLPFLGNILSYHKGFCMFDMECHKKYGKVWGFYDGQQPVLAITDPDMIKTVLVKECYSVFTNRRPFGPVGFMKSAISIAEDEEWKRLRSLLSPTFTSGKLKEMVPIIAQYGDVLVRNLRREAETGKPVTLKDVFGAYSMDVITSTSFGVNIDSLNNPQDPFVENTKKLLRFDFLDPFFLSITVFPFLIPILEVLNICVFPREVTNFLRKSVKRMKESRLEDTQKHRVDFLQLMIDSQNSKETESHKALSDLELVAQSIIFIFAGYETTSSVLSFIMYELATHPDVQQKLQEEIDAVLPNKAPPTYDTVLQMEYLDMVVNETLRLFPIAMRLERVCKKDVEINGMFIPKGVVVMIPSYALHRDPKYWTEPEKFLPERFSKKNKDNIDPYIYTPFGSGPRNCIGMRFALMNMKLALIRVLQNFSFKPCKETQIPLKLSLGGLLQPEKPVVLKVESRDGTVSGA

[15] = Half life in C57BL/6 mouse at 2 mg/kg, iv or 5 mg/kg, po administered as single dose measured up to 24 hrs by LC-MS/MS analysis; type: ADME, organism-based; details: in vivo
Cytochrome P450 1A2 = target: T1, Cytochrome P450 1A2 (Homo sapiens, UniProt P05177); test: Inhibition of human microsomal CYP1A2 expressed in baculovirus infected insect cells using luciferin-1A2 as substrate preincubated with enzyme-substrate mixture for 30 mins followed by further incubation with NADPH for 30 mins by CYP450 luciferase Glo assay; type: ADME
T1 sequence (P05177 whole entry): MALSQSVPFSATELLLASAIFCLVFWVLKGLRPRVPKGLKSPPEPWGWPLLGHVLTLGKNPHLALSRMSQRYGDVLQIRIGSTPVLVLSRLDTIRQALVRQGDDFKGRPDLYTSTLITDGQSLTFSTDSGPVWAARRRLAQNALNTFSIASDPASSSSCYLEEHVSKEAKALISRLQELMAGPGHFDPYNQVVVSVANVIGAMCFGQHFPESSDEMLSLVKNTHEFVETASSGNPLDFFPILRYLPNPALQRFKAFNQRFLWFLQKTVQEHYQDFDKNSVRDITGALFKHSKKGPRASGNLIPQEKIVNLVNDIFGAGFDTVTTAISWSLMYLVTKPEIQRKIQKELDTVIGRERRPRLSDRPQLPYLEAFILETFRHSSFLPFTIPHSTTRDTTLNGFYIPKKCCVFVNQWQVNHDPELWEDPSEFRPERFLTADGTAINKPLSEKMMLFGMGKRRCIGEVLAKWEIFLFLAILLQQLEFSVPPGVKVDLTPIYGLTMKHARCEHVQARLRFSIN

[16] = test system: Human immunodeficiency virus 1; test: as §2, with “Antiviral activity against” for “Selectivity index, ratio of CC50 for human HeLa cells assessed as reduction in cell viability to EC50 for”; type: functional, organism-based; details: Human immunodeficiency virus 1, NL4-3, TZM
Outline: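 Two-round cell assay over the full replication cycle: MT-2 T cells are infected with wild-type reference strain NL4-3 in the first round, and reporter TZM-bl cells are infected in the second round. Values are given as mean ± deviation.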

[17] = target: Human immunodeficiency virus type 1 integrase (Human immunodeficiency virus 1) (UniProt Q7ZJM1); test: Inhibition of wild type recombinant HIV1 His6-tagged integrase expressed in Escherichia coli BL21 using 18 nucleotide 3'-biotin labeled DNA acceptor as substrate upto 10 uM preincubated for 1 hr followed by substrate addition and further incubated for 90 mins in presence of recombinant LEDGF/p75 by HTRF assay
Sequence of Human immunodeficiency virus type 1 integrase (Human immunodeficiency virus 1) (Q7ZJM1 as listed by the source): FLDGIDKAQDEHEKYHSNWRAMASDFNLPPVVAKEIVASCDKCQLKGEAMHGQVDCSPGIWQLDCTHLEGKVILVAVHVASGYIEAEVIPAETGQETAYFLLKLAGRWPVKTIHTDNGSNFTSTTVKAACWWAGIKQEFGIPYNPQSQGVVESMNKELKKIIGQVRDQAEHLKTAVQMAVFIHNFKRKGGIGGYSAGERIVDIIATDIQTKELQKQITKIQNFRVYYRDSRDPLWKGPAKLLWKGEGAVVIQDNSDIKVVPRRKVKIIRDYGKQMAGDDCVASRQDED

[18] = Cytotoxicity against human HeLa cells assessed as reduction in cell viability; type: cell-based
[19] = Half life in mouse plasma at 3 uM by LC-MS/MS analysis; type: ADME, cell-free
[20] = test system: Human immunodeficiency virus 1; test: Antiviral activity against INI-resistant HIV1 11845; type: functional, organism-based; details: Human immunodeficiency virus 1, 11845
[21] = test system: Human immunodeficiency virus 1; test: Antiviral activity against PI-resistant HIV1 11808; type: functional, organism-based; details: Human immunodeficiency virus 1, 11808
[22] = test system: Human immunodeficiency virus 1; test: as §1, with “NRTI-resistant” for “NNRTI-resistant”, “7401” for “12231”
[23] = Half life in human plasma at 3 uM by LC-MS/MS analysis; type: ADME, cell-free
[24] = Cytotoxicity against phytohemagglutinin and interleukin-2-stimulated human PBMC cells assessed as reduction in cell viability measured after 7 days by MTS assay; type: cell-based

Structure (SMILES): COc1ccnc(-c2nc(O)c(O)c(C(=O)N[C@H](C)C3CCCCC3)n2)c1
- clearance [1]: 33.1 mL/min/kg
- half-life at 3 µM [2]: > 4 h
- Ratio IC50 [3]: 2.8
- bioavailability [4]: 25%
- EC50 [5]: 110 nM
- Vd [6]: 0.8 L/kg
- Ratio IC50 [7]: 1.4
- IC50 [8]: > 30000 nM
- Ratio IC50 [9]: 2.3
- selectivity ratio [10]: 75
- IC50 [11]: 22000 nM
- IC50 (Cytochrome P450 2D6): > 30000 nM
- half-life at 3 µM [12]: 1.9 h
- EC50 [13]: 31 nM
- selectivity ratio at 7 days [14]: 75
- IC50 (Cytochrome P450 3A4): > 30000 nM
- half-life [15]: 1.4 h
- IC50 (Cytochrome P450 1A2): > 30000 nM
- EC50 [16]: 40 nM
- inhibition [17]: inactive
- CC50 [18]: 3000 nM
- half-life at 3 µM [19]: > 24 h
- EC50 [20]: 90 nM
- EC50 [21]: 56 nM
- Ratio IC50 [22]: 0.8
- half-life at 3 µM [23]: > 6 h
- CC50 at 168 h [24]: 2700 nM
